Data taken from ChEMBL document CHEMBL3734738, “A structure-activity relationship of non-peptide macrocyclic histone deacetylase inhibitors and their anti-proliferative and anti-inflammatory activities” (Bioorg Med Chem, 2015).

What was measured:
Histone deacetylase 1 = Histone deacetylase 1 (Homo sapiens, UniProt Q13547); assay: Inhibition of recombinant HDAC1 (unknown origin) expressed in Escherichia coli BL21(DE3) after 60 mins using trichostatin A by label-free mass spectrometry-based SAMDI assay
[1] = molecular target: T1, Protein deacetylase HDAC6 (Homo sapiens, UniProt Q9UBN7); assay: Inhibition of recombinant HDAC6 (unknown origin) expressed in Escherichia coli BL21(DE3) after 60 mins using trichostatin A by label-free mass spectrometry-based SAMDI assay
T1 sequence (Q9UBN7 whole entry): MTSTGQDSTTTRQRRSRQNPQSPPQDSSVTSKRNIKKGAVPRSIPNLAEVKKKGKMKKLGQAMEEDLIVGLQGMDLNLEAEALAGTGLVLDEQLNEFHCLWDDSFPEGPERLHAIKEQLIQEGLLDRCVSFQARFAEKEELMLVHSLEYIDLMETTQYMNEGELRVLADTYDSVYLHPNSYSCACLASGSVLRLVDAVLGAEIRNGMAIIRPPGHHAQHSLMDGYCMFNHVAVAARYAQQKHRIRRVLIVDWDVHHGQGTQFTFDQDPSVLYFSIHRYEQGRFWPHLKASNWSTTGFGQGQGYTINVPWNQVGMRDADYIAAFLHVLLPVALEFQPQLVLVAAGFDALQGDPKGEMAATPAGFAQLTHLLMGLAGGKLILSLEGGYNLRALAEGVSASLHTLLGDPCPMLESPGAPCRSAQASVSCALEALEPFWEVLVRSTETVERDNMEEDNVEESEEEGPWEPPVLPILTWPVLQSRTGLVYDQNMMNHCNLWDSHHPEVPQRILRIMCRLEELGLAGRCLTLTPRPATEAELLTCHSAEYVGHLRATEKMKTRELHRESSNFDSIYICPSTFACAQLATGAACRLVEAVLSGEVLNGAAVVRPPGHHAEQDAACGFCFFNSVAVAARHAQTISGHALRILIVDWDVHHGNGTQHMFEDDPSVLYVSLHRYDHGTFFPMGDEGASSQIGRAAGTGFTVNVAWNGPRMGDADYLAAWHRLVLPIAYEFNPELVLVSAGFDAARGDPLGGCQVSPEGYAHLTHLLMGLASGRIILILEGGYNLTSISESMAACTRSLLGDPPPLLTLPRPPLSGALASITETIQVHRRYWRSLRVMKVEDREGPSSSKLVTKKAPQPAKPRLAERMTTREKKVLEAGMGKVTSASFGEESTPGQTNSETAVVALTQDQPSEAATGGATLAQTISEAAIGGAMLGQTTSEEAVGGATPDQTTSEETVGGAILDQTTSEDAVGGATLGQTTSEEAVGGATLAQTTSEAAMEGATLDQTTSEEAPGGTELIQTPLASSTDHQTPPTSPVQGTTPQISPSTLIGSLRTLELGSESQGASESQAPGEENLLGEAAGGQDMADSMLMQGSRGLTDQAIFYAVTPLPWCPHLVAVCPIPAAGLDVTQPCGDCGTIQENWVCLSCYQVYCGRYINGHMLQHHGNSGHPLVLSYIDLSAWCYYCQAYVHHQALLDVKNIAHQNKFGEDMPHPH

Histone deacetylase 8 = molecular target: T2, Histone deacetylase 8 (Homo sapiens, UniProt Q9BY41); assay: Inhibition of recombinant HDAC8 (unknown origin) expressed in Escherichia coli BL21(DE3) after 60 mins using trichostatin A by label-free mass spectrometry-based SAMDI assay
T2 sequence (Q9BY41 whole entry): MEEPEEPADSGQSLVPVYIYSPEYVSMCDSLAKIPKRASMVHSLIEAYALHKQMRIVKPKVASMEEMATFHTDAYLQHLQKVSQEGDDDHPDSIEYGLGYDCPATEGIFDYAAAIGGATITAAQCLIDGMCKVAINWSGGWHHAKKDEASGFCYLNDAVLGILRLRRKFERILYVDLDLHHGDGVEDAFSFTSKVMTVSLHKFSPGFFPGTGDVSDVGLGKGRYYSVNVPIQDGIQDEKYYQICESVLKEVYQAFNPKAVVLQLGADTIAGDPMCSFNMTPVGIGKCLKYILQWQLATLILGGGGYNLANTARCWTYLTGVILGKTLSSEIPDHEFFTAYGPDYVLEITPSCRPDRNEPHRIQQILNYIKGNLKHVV

A549 = assay: Cytotoxicity against human A549 cells after 72 hrs by MTS assay; assay type: functional, cell-based; settings: Homo sapiens, A549, 72 h; read-out: IC50
Outline: (§1)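 Cells kept in DMEM with 10% FBS and 1% penicillin-streptomycin, seeded in 96-well plates for 24 h, then exposed to a range of drug concentrations for 72 h at 0.1% DMSO; viability read by MTS assay per manufacturer's protocol.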

MCF7 = assay: Cytotoxicity against human MCF7 cells after 72 hrs by MTS assay; assay type: functional, cell-based; settings: Homo sapiens, MCF7, 72 h; read-out: IC50; outline: as §1
Vero = assay: Cytotoxicity against African green monkey Vero cells after 72 hrs by MTS assay; assay type: cell-based; settings: Chlorocebus sabaeus; outline: as §1
[2] = Selectivity ratio of IC50 for African green monkey Vero cells to IC50 for human A549 cells; assay type: ADME, cell-based; settings: Vero cells and A549 cells, read-out: Ratio IC50
Outline: (§2)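 Cell viability (MTS) was measured in A549, MCF-7 and Vero cells kept in DMEM with 10% FBS and 1% penicillin-streptomycin. Cells were plated 24 h before drug, then exposed to a range of concentrations for 72 h, with DMSO held at 0.1%. The ratio divides the Vero IC50 by the IC50 for the tumour line, both from this assay.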

[3] = Selectivity ratio of IC50 for African green monkey Vero cells to IC50 for human MCF7 cells; assay type: ADME, cell-based; settings: Vero cells and MCF7 cells, read-out: Ratio IC50; outline: as §2

Chain of Histone deacetylase 1 (Q13547 whole entry): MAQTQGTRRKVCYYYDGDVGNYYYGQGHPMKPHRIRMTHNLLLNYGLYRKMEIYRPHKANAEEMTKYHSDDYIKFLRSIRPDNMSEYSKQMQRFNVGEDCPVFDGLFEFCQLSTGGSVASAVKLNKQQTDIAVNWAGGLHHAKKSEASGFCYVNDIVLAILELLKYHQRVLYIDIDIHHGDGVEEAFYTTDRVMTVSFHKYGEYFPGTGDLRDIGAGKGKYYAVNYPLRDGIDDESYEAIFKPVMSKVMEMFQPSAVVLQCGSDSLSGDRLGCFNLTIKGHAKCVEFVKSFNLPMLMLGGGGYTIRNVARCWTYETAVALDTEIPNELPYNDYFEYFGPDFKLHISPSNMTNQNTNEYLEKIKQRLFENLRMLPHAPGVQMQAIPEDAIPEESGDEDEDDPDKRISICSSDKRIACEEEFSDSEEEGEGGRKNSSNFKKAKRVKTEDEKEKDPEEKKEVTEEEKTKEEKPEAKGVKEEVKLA

`CC[C@H]1OC(=O)[C@H](C)C(=O)[C@H](C)[C@@H](O[C@@H]2O[C@H](C)C[C@H](N(C)Cc3cccc(-c4cn(CCCCCCC(=O)NO)nn4)c3)[C@H]2O)[C@@](C)(OC)C[C@@H](C)C2=NCCN3C(=O)O[C@@]1(C)[C@H]3[C@H]2C` showed an IC50 (Histone deacetylase 1) of 54.5 nM, an IC50 [1] of 3.76 nM and an IC50 (Histone deacetylase 8) of 310 nM. The IC50 (A549) was 7480 nM, the IC50 (MCF7) was 860 nM and the IC50 (Vero) was over 20000 nM. For the same compound, the selectivity ratio [2] was 2.7 and the selectivity ratio [3] was 23.
